Experimental data pooled from the literature.
Each line is one published result; the experiments were not run side by side.
Target: Mitogen-activated protein kinase 1 (MAPK1, Homo sapiens, UniProt P28482)

Structure (SMILES) | observed | action | method | tested at | measurement | result
O=C1C=C(Nc2ccc(OCc3cn(Cc4ccccc4)nn3)cc2)C(=O)c2ccccc21 | enzyme activity | inhibitor | radiometric | 10 µM | inhibition | 18%
Cc1cc(O)c(-c2ccc([C@@H](C)CN(C)C)cc2)c2c1[nH]c(=O)c1sccc12 | enzyme activity | inhibitor | – | 0.1 µM | inhibition | 6.8%
COc1ccc2[nH]c3c4[nH]c5ccc(OC)cc5c4c4c(c3c2c1)C(=O)NC4=O | binding | – | – | 1 µM | remaining binding | 76%
C#Cc1cc(-c2cc(Nc3nc(N[C@@H](C)c4ccc(F)cn4)ncc3Cl)n[nH]2)ccc1C=O | enzyme activity | inhibitor | – | 0.2 µM | inhibition | 10.4%
C=CC(=O)N1CCC([C@@H]2CCNc3c(C(N)=O)c(-c4ccc(Oc5ccccc5)cc4)nn32)CC1 | enzyme activity | inhibitor | – | 1 µM | inhibition | 10%
COc1ccc2oc(-c3ccc4nc(N)oc4c3)c/c(=N\c3ccccc3NC(=O)CCN)c2c1 | binding | – | – | 1 µM | remaining binding | 97%
CC#CC(=O)N1CCC[C@H]1c1nc(-c2ccc(C(=O)Nc3ccccn3)cc2)c2c(N)nccn12 | enzyme activity | inhibitor | – | 1 µM | inhibition | 3%
CCCCC(=O)Nc1ccc(-c2ccc3ncn(CCC)c(=O)c3c2)cn1 | binding | – | competition with immobilised ligand | 0.5 µM | remaining binding | 89%
C[C@H]1CC[C@H](n2c3cnccc3c3cnc(Nc4ccc5c(n4)CCN(C(=O)CO)C5)nc32)CC1 | cell-free assay | – | – | 1 µM | remaining signal | 100%
